# MrgX1 allo act: human MrgX1 positive allosteric modulation, primary screen; Q96LB2; MrgX1-HEK293, Fluo-4 calcium flux, FDSS; hits give high values; B-score at 10 µM; 310,000 tested, 0.63% active; AID 588675;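 active = plate-corrected calcium response at least 3 library SD above typical, normal starting fluorescence, not activating the receptor alone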;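 also: compound read alongside a low EC10 to EC30 dose of BAM8-22 agonist; peak minus trough fluorescence over baseline measured at the second addition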
# MrgX1 antag: human MrgX1 receptor antagonism, primary screen; AID 588676; Q96LB2; MRGX1-HEK293 calcium flux, Fluo-4, BAM8-22 antagonism; hits give low values; B-score at 10 µM; 310,000 tested, 1.3% active;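 active = calcium-response B-score plate-corrected more than 3 library SD below zero, starting fluorescence within 5 deviations, no agonist response on first addition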;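 also: peak minus trough fluorescence over baseline after final BAM8-22 challenge near maximal dose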
# MrgX1 agonist: activates human MrgX1 receptor signaling | Q96LB2 | MrgX1-HEK293 cells, Fluo-4 calcium fluorescence, agonist mode; hits give high values | B-score at 10 µM | 310,000 tested, 0.44% active | AID 588627;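 active = calcium response B-score plate-corrected fluorescence ratio at least 3 library SD, with starting fluorescence B-score inside 5 SD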
#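 Assay system: stable human MrgX1 HEK293 cell line. Quantity: 15,000 cells per well. Schedule: cells plated overnight, dye loaded 0.5 h 37 °C, 0.5 h room temperature. Detection: Fluo-4 NW calcium-flux fluorescence, kinetic read. Read-out basis: peak-minus-minimum fluorescence over baseline, converted to B scores. Control set: positive and negative control wells on each plate.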
# RGS4 act: potentiators or activators of RGS4; AID 463111; B-score at 10 µM; HEK293 M3R/inducible RGS4, carbachol calcium flux Fluo4; hits give low values; 310,000 tested, 0.92% active;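 active = B-score of the integrated calcium signal more than 4 SD below the library mean, with starting fluorescence not abnormally high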;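 also: negative B-score means reduced calcium response which marks RGS4 activation or potentiation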
#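 Test system: HEK293 cells with stable M3R and inducible RGS4; also added: carbachol at ECmax as muscarinic agonist stimulus; schedule: dye loading 30 min 37 °C, buffer rest 30 min RT; technique: kinetic calcium fluorescence imaging with Fluo4-AM dye, 2 µM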
# RGS4 block: human RGS4 inhibition | 310,000 tested, 0.45% active | AID 463165 | B-score at 10 µM | P49798 | HEK293 M3R/RGS4 inducible, Fluo-4 calcium flux; hits give high values; triggered by carbachol at its EC20;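 active = B-score, a plate-corrected calcium signal, over three deviations above library mean, with baseline fluorescence within five deviations of library mean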;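 also: RGS4 expression induced by doxycycline in cells with stable M3 receptor; B-score is computed from the integrated fluorescence ratio over baseline after carbachol; higher B-score means a larger calcium signal and so more RGS4 inhibition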
# Target sequence (P49798 whole entry, looked up): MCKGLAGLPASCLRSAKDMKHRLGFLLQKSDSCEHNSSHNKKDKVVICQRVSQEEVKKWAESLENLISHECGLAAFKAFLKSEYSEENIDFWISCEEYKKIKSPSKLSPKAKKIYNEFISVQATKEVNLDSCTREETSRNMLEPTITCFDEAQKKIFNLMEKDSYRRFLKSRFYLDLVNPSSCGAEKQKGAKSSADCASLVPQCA
# RGS4 inh valid: RGS4 inhibitor validation. shares compounds with RGS4 block. HEK293 M3R/RGS4, carbachol calcium Fluo-4 fluorescence; carbachol added at its EC20; 0 = buffer wells, 100 = carbachol control. calcium response, % at 10 µM. 1,700 tested, 65% active. AID 492999;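 active = duplicate-averaged calcium response above the buffer-only control mean plus 5 SD of those controls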;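 also: integrated fluorescence ratio F max minus min over baseline F0; higher response in RGS4-induced cells means RGS4 inhibition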
# RGS4 uninduced: non-induced cell nonspecific activity of RGS4 inhibitors | shares compounds with RGS4 block | AID 493000 | HEK293 M3R non-induced, carbachol calcium Fluo-4; submaximal (EC20) carbachol stimulus; buffer wells 0%, carbachol control wells 100% | 1,900 tested, 20% active | activity (percent), % at 10 µM; call rule not given here;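 also: RGS4 induction absent so cells express M3R without RGS4; higher means more calcium signal and flags a non-specific hit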
# RGS4 inh ctr2: second counter-screen for RGS4 inhibitors: non-induced cells without carbachol; shares compounds with RGS4 block; 1,900 tested, 22% active; HEK293 M3R/RGS4 non-induced, Fluo-4 calcium, no carbachol; normalised: buffer wells 0%, carbachol wells 100%; calcium response (agonist-mode artifact), % at 10 µM;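 active = duplicate-averaged calcium rise in uninduced cells above buffer wells' mean plus 5 SD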
# Hits are given with their value; - = inactive; . = no result shown. Compounds with a hit are over-represented: about 3.5% of the library has one in this group of screens.
SMILES,MrgX1 allo act,MrgX1 antag,MrgX1 agonist,RGS4 act,RGS4 block,RGS4 inh valid,RGS4 uninduced,RGS4 inh ctr2
c1cnc2c(Oc3ncnc4sccc34)cccc2c1,-,-,-,-,-,.,.,.
CCN(CC)C(=O)c1c(Cl)nc(C)c([N+](=O)[O-])c1C,-,-,-,-,-,.,.,.
NC(=S)Nc1cccc2[nH]ccc12,-,-,-,-,-,.,.,.
COc1ccc(/C=C2/SC(=S)N(Cc3ccccc3)C2=O)cc1O,-,-,-,-,4.97,24.0%,-,20.0%
O=C(CCN1CCc2ccccc2C(c2ccccc2)C1)c1ccc2c(c1)OCCO2 (configuration not stated),-,-,43,-,15,10%,-,14%
COc1cc(Cl)c(C)cc1NC(=O)c1ccc(S(C)(=O)=O)cc1,-,-,-,-,-,.,.,.
Oc1ccc(C2Nc3cccc4cccc(c34)N2)c(O)c1,-,-,-,-,7.71,9.5%,-,-
Cc1nn2c(-c3cccnc3)ccnc2c1-c1ccccc1,-,-,-,-,-,.,.,.
CC1(C(=O)OCC(=O)Nc2nc(-c3ccc(F)c(F)c3)cs2)CC1(Cl)Cl (configuration not stated),-,-,-,-,-,.,.,.
CCOc1cccc(C2C(C(=O)c3ccc(C)o3)=C(O)C(=O)N2Cc2ccccc2)c1 (configuration not stated),.,.,.,-,4.7,16%,-,-
CCOC(=O)Nc1ccc2c(CN3CCC(C(=O)OC)CC3)cc(=O)oc2c1,-,-,-,-,4.9,24%,-,-
COc1ccc(NS(=O)(=O)c2ccc3nc(COc4cccc5ccccc45)[nH]c3c2)cc1,-,-,-,-,8.5,7.0%,-,-
CN(C)S(=O)(=O)c1ccc(N2CCCC2)c(C(=O)N2CCC(C(N)=O)CC2)c1,-,-,-,-,-,.,.,.
O=C(Nc1cccnc1Cl)c1ccc(Cl)cc1,-,-,-,-,-,.,.,.
CC(NC(=O)CCc1nc2cc(S(=O)(=O)N3CCOCC3)ccc2n1C)c1ccc(S(N)(=O)=O)cc1 (configuration not stated),-,-,-,-,-,.,.,.
COc1cccc(/C=C/C(=O)OCC(=O)Nc2nnc(-c3ccccc3)o2)c1,-,-,-,-,-,.,.,.
CCc1ccc(N2CC(C(=O)N/N=C/c3ccccc3OC)CC2=O)cc1 (configuration not stated),-,-,-,-,-,.,.,.
Nc1nc(Cl)cc(N2CCC(c3cc(-c4ccc(Cl)cc4Cl)n[nH]3)CC2)n1,-,-,-,-,7.27,16.5%,-,-
COc1ccccc1C(=O)Nc1ccc2c(c1)nc(CCNC(=O)c1ccco1)n2C,-,-,-,-,-,.,.,.
Cc1cc2c(NCc3ccccc3)ncnc2s1,-,-,-,-,-,.,.,.
CCOc1cccc(-c2c(C(=O)N/N=C/c3ccc(Br)cc3)nnn2-c2nonc2N)c1,-,-,-,-,19.1,37.5%,57.0%,-
C=CCN(CC=C)C(=O)COn1nnc2ccc(S(=O)(=O)N3CCOCC3)cc21,-,-,-,-,-,.,.,.
